35 molecules from PubChem BioAssay AID743061 (The Scripps Research Institute Molecular Screening Center, 2013) can be followed below.

The assay concerns the target Methionine--tRNA ligase, mitochondrial (Homo sapiens) (UniProt Q96GW9). Briefly: inhibitors of human mitochondrial MetRS, late-stage follow-up, selectivity assay for T. brucei MetRS inhibitor project, biochemical, radioactivity, round 1 (AID 743061).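 Note: 0% = DMSO with full reaction and 100% = DMSO wells lacking tRNA.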 As to conditions: recombinant human mtMetRS, [3H]Met tRNA charging, at 1 µM, stronger effect = higher value. An outline of the steps: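 Material: Recombinant human mitochondrial methionyl-tRNA synthetase (MetRS) | Medium: pH 8.0 buffer, 2.5 mM ATP | Reagent: [3H]Met 240 nM plus bulk E. coli tRNA | Compound: 10 and 1 µM | Schedule: 15 min compound–enzyme preincubation, then 1 h reaction at room temperature | Measured by: Scintillation counts of TCA-precipitated charged tRNA on filters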

Consider `O=C(Cn1cc(C(=O)COc2ccccc2)c2ccccc21)Nc1cccc(C(F)(F)F)c1`, for which the inhibition – broadly, the relative decrease from the control value, in per cent – was -22.6%.

On to `CC(=O)N(CCc1ccccc1)C1CC(=O)N(c2ccc(Cl)cc2)C1=O` (stereo not given), for which the inhibition is -19.9%.

As to `CC(C)OCCCN1CC(=O)N2C(c3cccc([N+](=O)[O-])c3)c3[nH]c4ccccc4c3C[C@H]2C1=O` (stereo not given in full), the inhibition was -24.2%.

For `O=C(Cn1cc(C(=O)C(=O)N2CCCC2)c2ccccc21)Nc1ccccc1`, the inhibition was -7.71%.

For `O=C(Cn1cc(C(=O)C(=O)N2CCOCC2)c2ccccc21)Nc1cccc(C(F)(F)F)c1`, the inhibition is -22.4%.

In the case of `Cn1c(CCNC(=O)c2ccc(Cl)cc2)nc2ccccc21`, the inhibition came to 11.6%.

In the case of `O=C(NCc1nc2ccccc2[nH]1)C1=C[C@H](c2ccc(Br)cc2)C[C@H](OCCCCO)O1`, the inhibition is -6.37%.

For the molecule `O=C(C[C@H]1C(=O)N(Cc2ccccc2)C[C@@H]1c1ccc(Br)cc1)Nc1ccc(Br)cc1`, the inhibition is -13%.

Regarding `Cc1[nH]c2ccc(Br)cc2c(=O)c1CN1CCCCCC1`, the inhibition was -31.2%.

For the molecule `CCc1ccc2[nH]c3nc(SCC(=O)NCc4cccc(OC)c4)nnc3c2c1`, the inhibition is -1.1%.

Take `Cc1cccc2[nH]c(C3CCCN(C(=O)c4cccc5cccnc45)C3)nc12` (stereo not given): the inhibition was -4.24%.

In the case of `CCCCCCCCCC1NC(C(=O)O)Cc2c1[nH]c1ccccc21` (stereo not given), the inhibition is -2.41%.

As to `O=C(NCc1nc2ccccc2[nH]1)C1=C[C@H](c2ccc3c(c2)OCO3)C[C@H](OCCCCO)O1`, the inhibition was -10.7%.

Consider `COc1ccc(NC(=O)CSc2nnc3c4cc(C)ccc4n(C)c3n2)cc1`, for which the inhibition is -0.75%.

Regarding `CC(C)(C)[C@@H]1C=C(C(=O)NCc2nc3ccccc3[nH]2)O[C@H](OCc2ccc(CO)cc2)C1`, the inhibition was -10.6%.

With `Cc1cccc2[nH]c(CCN(C)C(=O)c3cccc(C4CCNC4)c3)nc12` (stereo not given), the inhibition was -6.15%.

As to `O=C(CSC1CC(=O)N(c2cccc(Cl)c2)C1=O)Nc1ccc(Br)cc1` (stereo not given), the inhibition is -12.3%.

As to `CCC(=O)c1cn(CC(=O)Nc2cccc(C(F)(F)F)c2)c2ccccc12`, the inhibition was -18.3%.

For `Cc1ccc2[nH]c3nc(SCC(=O)Nc4ccc(C(F)(F)F)cc4)nnc3c2c1`, the inhibition was -10%.

On to `CCN(C(=O)Cn1cc(C(=O)C(=O)N2CCOCC2)c2ccccc21)c1ccccc1`, for which the inhibition was -12.3%.

Regarding `COc1ccccc1NS(=O)(=O)c1cccc(NC(=O)Nc2ccccc2)c1`, the inhibition is -9.69%.

For the molecule `O=C1CC(NCCc2ccccc2)C(=O)N1c1ccc(Br)cc1` (stereo not given), the inhibition was -12.9%.

`Cc1cccc(C(=O)NCCc2nc3ccccc3n2CCOc2ccccc2)c1`: the inhibition is 1.28%.

Take `O=C(Cn1cc(C(=O)C(=O)N2CCOCC2)c2ccccc21)NCC1CCCO1` (stereo not given): the inhibition is -9.17%.

Consider `O=C(NCc1nc2ccccc2[nH]1)C1=C[C@H](c2ccccc2)C[C@H](OCc2ccc(CO)cc2)O1`, for which the inhibition was -8.08%.

On to `O=C1CC(SCc2nc3ccccc3[nH]2)C(=O)N1c1cccc(Cl)c1` (stereo not given), for which the inhibition is -4.5%.

`O=C(NCc1nc2ccccc2[nH]1)C1=C[C@@H](c2csc3ccccc23)C[C@@H](OCCCCO)O1`: the inhibition is -15%.

`O=C(NCc1nc2ccccc2[nH]1)C1=C[C@@H](C2CC2)C[C@@H](OCc2ccc(CO)cc2)O1`: the inhibition is -11.4%.

Turning to `CCN(CC)C(=O)C(=O)c1cn(CC(=O)N2CCCc3ccccc32)c2ccccc12`, the inhibition is -14.3%.

As to `CC1Cc2ccccc2N1C(=O)Cn1cc(C(=O)C(=O)N2CCOCC2)c2ccccc21` (stereo not given), the inhibition is -0.48%.

On to `O=C(Cn1cc(C(=O)c2ccco2)c2ccccc21)Nc1cccc(C(F)(F)F)c1`, for which the inhibition stood at 2.74%.

As to `COc1ccc2[nH]c3nc(SCC(=O)Nc4ccc5c(c4)OCO5)nnc3c2c1`, the inhibition was found to be 14.3%.

As to `O=C(CSc1nnc2c(n1)[nH]c1ccc(Br)cc12)NCc1ccccc1`, the inhibition is -0.52%.

On to `O=C(CCC(=O)Nc1cccc([N+](=O)[O-])c1)NN=Cc1cccs1`, for which the inhibition is -28.9%.

As to `O=C(NCc1nc2ccccc2[nH]1)C1=C[C@@H](c2ccc(Br)cc2)C[C@@H](OCCCCO)O1`, the inhibition is -9.46%.
